Assay results published in paper PMC3932990 (Journal of medicinal chemistry, 2013).

Tests used:
[1] = molecular target: T1, RPA70N (Homo sapiens, UniProt P27694); assay: ATRIP-based FPA competition assay; format: binding; details: from FPA-derived Kd
In short: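 Competitive fluorescence polarization anisotropy. Buffer: 50 mM HEPES, 75 mM NaCl, 5 mM DTT, pH 7.5, 5% DMSO. Test compound run as 10-point 3-fold series, 500–0.025 µM final. 4-parameter logistic IC50 converted to Kd.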

[2] = molecular target: T1, RPA70N; assay: NMR-based titration, binding to RPA70N; details: linked compound vs fragments

ligand efficiency (LE) [1]	increase in affinity with respect to the starting fragments [2] [fold]	SMILES
0.23	–	O=C(O)c1cc(-c2ccc(CNC(=S)c3ccc(-c4ccc(C(=O)O)o4)cc3Cl)cc2)n(-c2ccc(Cl)c(Cl)c2)n1 [compound 8, 5-(4-((4-(5-Carboxyfuran-2-yl)-2-chlorophenylthioamido)methyl)phenyl)-1-(3,4-dichlorophenyl)-1H-pyrazole-3-carboxylic acid]
–	> 20	Cc1cccc(-n2nc(C(=O)O)cc2-c2ccc(OCc3ccc(-c4ccc(C(=O)O)o4)cc3)cc2)c1 [compound 7, 5-(4-((4-(5-Carboxyfuran-2-yl)benzyl)oxy)phenyl)-1-(m-tolyl)-1H-pyrazole-3-carboxylic acid]
0.18	–	O=C(O)c1cc(-c2ccc(CNC(=O)c3ccc(-c4ccc(C(=O)O)o4)cc3Cl)cc2)n(-c2ccc(Cl)c(Cl)c2)n1 [compound 22, 5-(4-((4-(5-Carboxyfuran-2-yl)-2-chlorobenzamido)methyl)phenyl)-1-(3,4-dichlorophenyl)-1H-pyrazole-3-carboxylic acid]
